In ChEMBL document CHEMBL4145447, “4-arylamidobenzyl substituted 5-bromomethylene-2(5H)-furanones for chronic bacterial infection” (Eur J Med Chem, 2018):

Columns and labels:
[1] = Cytotoxicity against mouse RAW264.7 cells assessed as cell viability at 5 uM after 48 hrs by MTT assay relative to control; type: cell-based; conditions: read-out: Activity
Outline: (§1)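 MTT viability: RAW264.7 cells (4 × 10^4/well) in DMEM + 10% FBS exposed to compounds diluted in DMEM for 48 h. MTT 0.5 mg/mL added for 4 h in the dark, formazan dissolved in DMSO, read at 570 nm. Viability = treated/medium-only control × 100; three independent experiments.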

[2] = biological target: T1, Anthranilate--CoA ligase (Pseudomonas aeruginosa (strain ATCC 15692 / DSM 22644 / CIP 104116 /JCM 14847 / LMG 12228 / 1C / PRS 101 / PAO1)) (UniProt Q9I4X3); test: Inhibition of Pseudomonas aeruginosa PAO1 GFP-fused quorum sensing pqsA at 10 uM measured every 15 mins up to 12 hrs by GFP reporter gene assay relative to control
T1 sequence (whole entry): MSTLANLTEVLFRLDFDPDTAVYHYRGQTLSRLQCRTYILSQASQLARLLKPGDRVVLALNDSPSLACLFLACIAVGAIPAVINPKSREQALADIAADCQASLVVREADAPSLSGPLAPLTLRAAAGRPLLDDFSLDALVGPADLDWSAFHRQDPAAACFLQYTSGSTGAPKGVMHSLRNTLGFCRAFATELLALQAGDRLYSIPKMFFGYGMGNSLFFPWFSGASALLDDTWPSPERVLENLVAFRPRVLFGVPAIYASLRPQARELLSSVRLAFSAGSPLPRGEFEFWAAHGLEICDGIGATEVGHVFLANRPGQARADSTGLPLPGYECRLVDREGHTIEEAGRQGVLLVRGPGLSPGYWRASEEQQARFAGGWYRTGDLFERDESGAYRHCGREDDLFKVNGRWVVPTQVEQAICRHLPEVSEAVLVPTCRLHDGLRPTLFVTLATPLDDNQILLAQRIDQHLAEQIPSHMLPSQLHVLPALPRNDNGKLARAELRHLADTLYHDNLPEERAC
Outline: (§2)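 GFP reporter strains of P. aeruginosa PAO1 (lasB-, rhlA- or pqsA-promoter fused to unstable gfp(ASV)) grown overnight in LB at 37 °C, 200 rpm, 18 h, then diluted 1:100. Culture mixed 1:1 with compound diluted in LB from 10 mM DMSO stock (0.1% DMSO final). Fluorescence (ex 485/em 528 nm) read every 15 min at 37 °C for ≥12 h.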

RAW264.7 [3] = test: Anti-inflammatory activity in mouse RAW264.7 cells assessed as inhibition of LPS-induced NO production at 10 uM preincubated for 2 hrs followed by LPS stimulation and measured after 48 hrs by Griess method relative to control; type: functional
Outline: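 RAW264.7 cells seeded at 5 × 10^4/well and cultured 18 h, then given 10 µM compound plus LPS 100 ng/mL for 48 h at 37 °C. Supernatant mixed 1:1 with Griess reagent (1% sulfanilamide, 0.1% naphthylethylenediamine in 5% phosphoric acid) for 10 min; nitrite read at OD540.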

[4] = biological target: Elastase (Pseudomonas aeruginosa (strain ATCC 15692 / PAO1 / 1C / PRS 101 / LMG12228)) (UniProt P14756); test: Inhibition of Pseudomonas aeruginosa PAO1 GFP-fused quorum sensing lasB at 10 uM measured every 15 mins up to 12 hrs by GFP reporter gene assay relative to control; outline: as §2
Chain of Elastase (Pseudomonas aeruginosa (strain ATCC 15692 / PAO1 / 1C / PRS 101 / LMG12228)) (P14756 198-498 limits assumed): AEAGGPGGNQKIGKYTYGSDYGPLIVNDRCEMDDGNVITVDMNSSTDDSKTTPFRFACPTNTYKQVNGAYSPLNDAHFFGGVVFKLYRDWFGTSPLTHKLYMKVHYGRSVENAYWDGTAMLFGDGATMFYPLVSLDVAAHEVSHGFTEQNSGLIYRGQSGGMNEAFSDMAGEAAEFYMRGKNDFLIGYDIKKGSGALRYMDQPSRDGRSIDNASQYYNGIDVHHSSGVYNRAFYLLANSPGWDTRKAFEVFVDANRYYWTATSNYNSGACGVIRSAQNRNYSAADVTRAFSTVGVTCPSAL

[5] = tested on: Pseudomonas aeruginosa PAO1; test: Inhibition of Pseudomonas aeruginosa PAO1 GFP-fused quorum sensing rhlA at 10 uM measured every 15 mins up to 12 hrs by GFP reporter gene assay relative to control; outline: as §2
RAW264.7 [6] = test: Anti-inflammatory activity in mouse RAW264.7 cells assessed as inhibition of LPS-induced TNF-alpha production by measuring TNF-alpha level at 10 uM preincubated for 2 hrs followed by LPS stimulation and measured after 6 hrs by ELISA (reference value: 11922 +/- 628.4 pg/ml); type: functional
[7] = Cytotoxicity against mouse RAW264.7 cells assessed as cell viability at 10 uM after 48 hrs by MTT assay relative to control; type: cell-based; conditions: read-out: Activity; outline: as §1
RAW264.7 [8] = test: Anti-inflammatory activity in mouse RAW264.7 cells assessed as inhibition of LPS-induced IL-6 production by measuring […] level at 10 uM preincubated for 2 hrs followed by LPS stimulation and measured after 6 hrs by ELISA (reference value: 94.6 +/- 5.9 pg/ml); type: functional
RAW264.7 [9] = test: Anti-inflammatory activity in mouse RAW264.7 cells assessed as inhibition of LPS-induced IL-6 production by measuring IL-6 level at 10 uM preincubated for 2 hrs followed by LPS stimulation and measured after 24 hrs by ELISA (reference value: 407.6 +/- 16.7 pg/ml)
Mus musculus [10] = test: Anti-inflammatory activity in LPS-induced sepsis shock mouse model assessed as survival rate at 20 mg/kg, iv pretreated daily for 5 days followed LPS treatment on day 5 at 1 hr post last dose and measured after 7 days relative to control; type: functional
Outline: (§3)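 Male SPF mice, randomly grouped, dosed i.v. with compound dissolved in DMSO and diluted in physiological saline; vehicle group given a similar volume. LPS was injected on day 5, 1 h after the last administration. Survival was recorded every 12 h for 7 days after LPS, with 11 animals per group per figure legend.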

RAW264.7 [11] = test: Anti-inflammatory activity in mouse RAW264.7 cells assessed as inhibition of LPS-induced TNF-alpha production by measuring TNF-alpha level at 10 uM preincubated for 2 hrs followed by LPS stimulation and measured after 12 hrs by ELISA (reference value: 21561.3 +/- 857 pg/ml); type: functional
RAW264.7 [12] = test: Anti-inflammatory activity in mouse RAW264.7 cells assessed as inhibition of LPS-induced IL-6 production by measuring […] level at 10 uM preincubated for 2 hrs followed by LPS stimulation and measured after 12 hrs by ELISA (reference value: 175.2 +/- 10.2 pg/ml); type: functional
RAW264.7 [13] = test: Anti-inflammatory activity in mouse RAW264.7 cells assessed as inhibition of LPS-induced TNF-alpha production by measuring TNF-alpha level at 10 uM preincubated for 2 hrs followed by LPS stimulation and measured after 24 hrs by ELISA (reference value: 24216 +/- 498.7 pg/ml); type: functional
Mus musculus [14] = test: Anti-inflammatory activity in LPS-induced sepsis shock mouse model assessed as survival rate at 1 mg/kg, iv pretreated daily for 5 days followed LPS treatment on day 5 at 1 hr post last dose and measured after 7 days relative to control; type: functional; outline: as §3

Row | SMILES | inhibition [2] [%] | inhibition at 10 µM (RAW264.7 [3]) [%] | inhibition [4] [%] | inhibition [5] [%] | also measured
1 | O=C(Nc1ccccc1)c1cc([N+](=O)[O-])ccc1Cl | – | – | – | – | viability at 48 h, 5 µM [1]: 99.1%
2 | O=C1C=C(Cc2ccc(NC(=O)c3ccccc3)cc2)C(=C(Br)Br)O1 | 28.2 | 30.3 | 21.2 | 20.2 | –
3 | O=C1C=C(Cc2ccc(NC(=O)c3ccco3)cc2)C(=CBr)O1 | 20.4 | 59.9 | 17.3 | 13.6 | –
4 | O=C(/C=C/c1ccccc1)Nc1ccc(CC2=CC(=O)OC2=C(Br)Br)cc1 | 16.2 | 54.4 | 9.48 | 18.1 | –
5 | O=C(Cc1ccccc1)Nc1ccc(CC2=CC(=O)OC2=C(Br)Br)cc1 | 24.8 | 44.1 | 19.2 | 19.2 | –
6 | Cc1ccc(CC(=O)Nc2ccc(CC3=CC(=O)OC3=C(Br)Br)cc2)cc1 | 24.5 | 19 | 14.2 | 16.4 | –
7 | CN(CCOc1ccc(CC2SC(=O)NC2=O)cc1)c1ccccn1 (stereo not given) [ROSIGLITAZONE] | 9.19 | 16.6 | 7.43 | 15.5 | Activity (RAW264.7 [6]): 11311.3 pg/mL; viability at 48 h, 10 µM [7]: 99%; Activity (RAW264.7 [8]): 64.8 pg/mL; Activity (RAW264.7 [9]): 345.6 pg/mL; survival at 20 mg/kg (Mus musculus [10]): 45.5%; Activity (RAW264.7 [11]): 20616 pg/mL; Activity (RAW264.7 [12]): 140 pg/mL; Activity (RAW264.7 [13]): 22226 pg/mL; survival at 1 mg/kg (Mus musculus [14]): 36.5%
8 | Cc1ccc(CC(=O)Nc2ccc(CC3=CC(=O)OC3=CBr)cc2)cc1 | 29.8 | 29.4 | 19 | 18.2 | –
9 | O=C(CCc1ccccc1)Nc1ccc(CC2=CC(=O)OC2=C(Br)Br)cc1 | 22.9 | 48.1 | 11 | 19.5 | –
10 | O=C(Cc1ccc(Br)cc1)Nc1ccc(CC2=CC(=O)OC2=C(Br)Br)cc1 | 27.9 | 50.7 | 10.4 | 20 | –
11 | O=C(CCc1ccccc1)Nc1ccc(CC2=CC(=O)OC2=CBr)cc1 | 20.6 | 64.8 | 14.9 | 15.2 | –
12 | COc1cc(CC(=O)Nc2ccc(CC3=CC(=O)OC3=C(Br)Br)cc2)cc(OC)c1OC | 19.5 | 21.2 | 9.79 | 7.66 | –
13 | O=C1C=C(Cc2ccc(NC(=O)c3cccs3)cc2)C(=CBr)O1 | 20.3 | 54.2 | 10.2 | 23.9 | –
14 | O=C1C=C(Br)/C(=C/Br)O1 | 20.2 | – | 21.4 | 24 | –
15 | COc1cc(CC(=O)Nc2ccc(CC3=CC(=O)OC3=CBr)cc2)cc(OC)c1OC | 20.3 | 34.3 | 8.53 | 5.57 | –
16 | O=C(Cc1c(Cl)cccc1Cl)Nc1ccc(CC2=CC(=O)OC2=C(Br)Br)cc1 | 19.3 | 53.5 | 19.1 | 19.2 | –
17 | O=C1C=C(Cc2ccc(NC(=O)c3cccs3)cc2)C(=C(Br)Br)O1 | 26.4 | 39.9 | 20 | 19.6 | –
18 | COc1ccc(CC(=O)Nc2ccc(CC3=CC(=O)OC3=C(Br)Br)cc2)cc1 | 20.6 | 25.2 | 11.8 | 13.8 | –
19 | O=C1C=C(Cc2ccc(NC(=O)c3ccco3)cc2)C(=C(Br)Br)O1 | 34.6 | 44.5 | 22.9 | 23.6 | –
20 | O=C(Cc1ccc(Br)cc1)Nc1ccc(CC2=CC(=O)OC2=CBr)cc1 | 40.8 | 64.9 | 24.9 | 17.2 | –
21 | COc1ccc(/C=C/C(=O)Nc2ccc(CC3=CC(=O)OC3=C(Br)Br)cc2)cc1 | 21.9 | 44.3 | 5.03 | 12.9 | –
22 | O=C(Cc1ccc(F)cc1)Nc1ccc(CC2=CC(=O)OC2=C(Br)Br)cc1 | 20 | 59.2 | 9.49 | 15.9 | –
23 | COc1ccc(C=CC(=O)Nc2ccc(CC3=CC(=O)O/C3=C/Br)cc2)cc1 | 24.3 | 61 | 12.2 | 10.6 | –
24 | O=C(Cc1ccccc1)Nc1ccc(CC2=CC(=O)OC2=CBr)cc1 | 25.8 | 59.5 | 18 | 17.3 | –
25 | O=C(Cc1c(Cl)cccc1Cl)Nc1ccc(CC2=CC(=O)OC2=CBr)cc1 | 17.6 | 66.6 | 16.9 | 15.2 | –
26 | COc1ccc(CC(=O)Nc2ccc(CC3=CC(=O)OC3=CBr)cc2)cc1 | 26.4 | 39.3 | 14.8 | 11.8 | –
27 | O=C1C=C(Cc2ccc(NC(=O)c3ccccc3)cc2)C(=CBr)O1 | 34.5 | 46.2 | 16.1 | 17.2 | –
28 | COc1ccc2c(c1)c(CC(=O)O)c(C)n2C(=O)c1ccc(Cl)cc1 [INDOMETHACIN] | – | 29.4 | – | – | Activity (RAW264.7 [6]): 10850 pg/mL; Activity (RAW264.7 [8]): 59.6 pg/mL; Activity (RAW264.7 [9]): 286.6 pg/mL; Activity (RAW264.7 [11]): 19664 pg/mL; Activity (RAW264.7 [12]): 120.7 pg/mL; Activity (RAW264.7 [13]): 20772 pg/mL
